Results from paper PMC4887403 (Bioorganic & medicinal chemistry letters, 2016).

Key:
[1] = system: asexual parasites of the chloroquine-sensitive 3D7 strain of P. falciparum; experiment: asexual blood stage assay; format: cell-based; settings: Plasmodium falciparum, 3D7, read-out: asexual activity (IC50, text)
How it was run: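 Asexual blood-stage parasites of chloroquine-sensitive P. falciparum 3D7 are tested with test compound in an 11-point dose-response, in duplicate. Each run includes a positive control and a DMSO negative control.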

HepG2 cells = experiment: HepG2 cell viability; format: cell-based; settings: highest concentration tested 46 µM
How it was run: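 HepG2 cells are incubated with test compound to measure general cytotoxicity as cell viability. The assay uses an 11-point dose-response in duplicate, with a positive control and a DMSO negative control.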

malaria transmission = settings: mouse model; cited from earlier work

| IC50 [1] | Compound | also measured |
| --- | --- | --- |
| < 0.1 µM | Cn1c(=O)n(-c2cccc(C(F)(F)F)c2)c2c3cc(-c4ccc(N)cc4)ccc3ncc21 [Compound 35] |  |
| < 0.1 µM | Cn1c(=O)n(-c2cccc(C(F)(F)F)c2)c2c3cc(-c4cccc(N)c4)ccc3ncc21 [Compound 37] |  |
|  | Cn1c(=O)n(-c2ccc(C#N)cc2)c2c3cc(-c4ccc(N)nc4)ccc3ncc21 [Compound 60] | HepG2 cytotoxicity (HepG2 cells): no measurable HepG2 cytotoxicity |
|  | Nc1ccc(-c2ccc3ncc4ccc(=O)n(-c5cccc(C(F)(F)F)c5)c4c3c2)cn1 [Torin 2] | efficacy for blocking malaria transmission (malaria transmission): efficacy for blocking malaria transmission in a mouse model |
